From ChEMBL document CHEMBL4422632, “Design of Novel Inhibitors of Human Thymidine Phosphorylase: Synthesis, Enzyme Inhibition, in Vitro Toxicity, and Impact on Human Glioblastoma Cancer” (J Med Chem, 2019) come the findings set out here.

SMILES strings stand for the structures. Activity calls are given as the source filed them. The rule behind the calls is not given here.

As usually defined, the IC50 is the concentration that gives 50% inhibition.

Series [1] can be described thus: Toxicity in nude BALB/c mouse xenografted with human U87MG cells assessed as reduction in body weight at 50 mg/kg, […]. It counts as organism-based. Set-up: scale not given: the % may be the effect or the level left. The settings on record: in vivo, ip, 120 h. (In general: Xenograft models place foreign cells or tissue in a host animal.)
Series [2] has as its system U-87 MG. The series is described as follows: Induction of apoptosis in human U87MG cells xenografted in BALB/c nude mouse assessed as caspase-3 levels at 50 mg/kg, ip after 14 days by immunohistochemistry. The settings on record: U-87MG ATCC. Type of series: functional, organism-based. The method, boiled down: (§1)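 Male BALB/c nude mice implanted subcutaneously with 5 x 10⁵ U-87 MG cells in the right flank. Treated IP at 50 mg/kg/day for 14 days, with saline controls, starting once tumors reached about 50 mm³. Tumors fixed in formaldehyde and cut at 3 µm. Citrate pH 6 antigen retrieval.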

In series [3] the test system is U-87 MG. In words: In-vivo inhibition of cell proliferation in human U87MG cells xenografted in BALB/c nude mouse at 50 mg/kg, ip after 14 days by Ki-67b-staining based assay. Type of series: functional, organism-based. As to conditions: U-87MG ATCC. The method, boiled down:
as §1

The test system of series [4] is U-87 MG. The series is described as follows: Anti-angiogenic activity in tumor of human U87MG cells xenografted in nude BALB/c mouse assessed as reduction in VEGF staining at 50 mg/kg, ip administered for 14 days by immunohistochemistry. Type of series: functional, organism-based. As to conditions: U-87MG ATCC. Summed up: (§2)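 Male nude mice bearing subcutaneous right-flank xenografts of 5 x 10⁵ U-87 MG cells; dosing began at about 50 mm³ tumors, ip daily for 14 days. Tumors formalin-fixed, paraffin sections 3 µm; citrate pH 6 antigen retrieval at 95-98 °C; primary antibody overnight at 4 °C, HRP secondary, DAB. Positive area quantified by optical density at x200, 4 images per tumor; mean ± SEM, one-way ANOVA with Dunnett.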

The test system of series [5] is U-87 MG. In words: Anti-angiogenic activity in tumor of human U87MG cells xenografted in nude BALB/c mouse assessed as reduction in number of blood vessels at 50 mg/kg, ip administered for 14 days by hematoxylin and eosin-staining based light microscopy. It counts as functional, organism-based. As to conditions: U-87MG ATCC. The method, boiled down:
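U-87 MG flank xenografts (5 x 10⁵ cells) in male nude mice; ip treatment daily from about 50 mm³ for 14 days, with temozolomide at 50 mg/kg/day in the co-treatment arm. Vessel density counted on HE-stained 3 µm sections by hot-spot method, mean of four fields per tumor at x200, avoiding gross haemorrhage. One-way ANOVA/Dunnett.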

In series [6] the test system is U-87 MG. The series is described as follows: Antitumor activity against human U87MG cells xenografted in BALB/c nude mouse assessed as tumor growth inhibition 50 mg/kg/day, ip administered for 14 days. The settings on record: U-87MG ATCC. It counts as functional, organism-based. The method, boiled down:
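5 x 10⁵ U-87 MG cells implanted subcutaneously in right flank of male BALB/c nude mice; at about 50 mm³, randomized to saline or ip 50 mg/kg/day, with temozolomide 50 mg/kg/day in the combination arm, for 14 days. Relative tumor volume = volume on day / day 0; TGI on day 14 = [1 − RTV treated/RTV control] x 100. Two-way ANOVA with Bonferroni.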

The test system of series [7] is U-87 MG. In words: Anti-angiogenic activity in tumor of human U87MG cells xenografted in nude BALB/c mouse assessed as reduction in CD31 staining at 50 mg/kg, ip administered for 14 days by immunohistochemistry. Type of series: functional, organism-based. As to conditions: U-87MG ATCC. The method, boiled down:
as §2

The next series has as its target T1, Thymidine phosphorylase (Homo sapiens, UniProt P19971).
T1 sequence (P19971 whole entry): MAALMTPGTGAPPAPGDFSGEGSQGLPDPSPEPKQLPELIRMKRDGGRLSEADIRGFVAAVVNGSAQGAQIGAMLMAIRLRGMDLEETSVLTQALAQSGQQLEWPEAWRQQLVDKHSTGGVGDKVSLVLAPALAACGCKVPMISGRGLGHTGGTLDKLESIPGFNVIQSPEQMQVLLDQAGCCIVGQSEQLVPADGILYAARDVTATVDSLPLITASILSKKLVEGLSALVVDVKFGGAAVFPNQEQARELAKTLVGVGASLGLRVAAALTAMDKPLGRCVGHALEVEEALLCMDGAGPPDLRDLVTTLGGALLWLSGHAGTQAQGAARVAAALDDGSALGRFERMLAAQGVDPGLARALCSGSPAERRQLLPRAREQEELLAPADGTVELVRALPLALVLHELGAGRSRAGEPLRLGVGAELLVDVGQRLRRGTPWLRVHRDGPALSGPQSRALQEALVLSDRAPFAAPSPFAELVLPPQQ
The series is described as follows: Inhibition of recombinant human thymidine phosphorylase expressed in Escherichia coli Rosetta (DE3) cells using thymidine as substrate after 1 min by UV/visible spectrophotometry.

Consider `Cn1nnc2c(C(N)=O)ncn2c1=O` [TEMOZOLOMIDE], for which, in series [1], the Activity was less than 20%. The outcome in the series on U-87 MG [2], in the series with U-87 MG [4], in the series on U-87 MG [5] and in the series on U-87 MG [7] was inactive. Also, the inhibition entry with U-87 MG [3] was “inactive”. The TGI result with U-87 MG [6] is “Active”.
On to `CCCN(CCC)Cc1[nH]c(=O)[nH]c(=O)c1I`, for which the IC50 at Thymidine phosphorylase was more than 100 µM.
`O=c1[nH]c(CNCC(O)CO)c(Br)c(=O)[nH]1` (centres undefined): on Thymidine phosphorylase, the IC50 was more than 100 µM.
